Reference: ChEMBL document CHEMBL5252513, “Identification of a Benzoisoxazoloazepine Inhibitor (CPI-0610) of the Bromodomain and Extra-Terminal (BET) Family as a Candidate for Human Clinical Trials” (J Med Chem, 2016)
The source made the active and inactive calls. No cut-off for these calls is given here.

How the values were obtained:
[1] = target: T1, Bromodomain-containing protein 4 (Homo sapiens, UniProt O60885); test: Inhibition of BRD4 BD1 in human MV4-11 cells assessed as reduction of MYC RNA expression after 4 hrs by PCR analysis; type: cell-based
[2] = target: T1, Bromodomain-containing protein 4; test: Inhibition of BRD4 BD1 (unknown origin) using biotinylated ligand incubated for 60 mins by TR-FRET assay
[3] = Intrinsic clearance in mouse liver microsomes; type: ADME, Microsome; settings: read-out: CLH
[4] = Intrinsic clearance in dog liver microsomes; type: ADME, Canis lupus familiaris, Microsome; settings: read-out: CLH
[5] = Protein binding in rat plasma; type: ADME, cell-free; settings: read-out: PPB (converted)
[6] = Protein binding in dog plasma; type: ADME, cell-free, Canis lupus familiaris; settings: read-out: PPB (converted)
[7] = Intrinsic clearance in rat liver microsomes; type: ADME, Microsome
[8] = Intrinsic clearance in human liver microsomes; type: ADME, Microsome; settings: read-out: CLH
[9] = Protein binding in human plasma; type: ADME, cell-free; settings: read-out: PPB (converted)
[10] = Protein binding in mouse plasma; type: ADME, cell-free; settings: read-out: PPB (converted)
[11] = Oral bioavailability in rat at 10 mg/kg; type: ADME, organism-based; settings: in vivo
[12] = Volume of distribution at steady state in rat at 1 mg/kg,iv; type: ADME, organism-based; settings: in vivo, read-out: Vdss
[13] = Tmax in rat at 10 mg/kg,po; type: ADME, organism-based; settings: in vivo
[14] = Half life in rat plasma at 1 mg/kg,iv; type: ADME, organism-based
[15] = Clearance in rat assessed as liver blood flow at 1 mg/kg,iv; type: ADME, organism-based; settings: in vivo
[16] = Cmax in rat at 10 mg/kg,po; type: ADME, organism-based; set-up: dose 10 mg/kg, route po; settings: in vivo
[17] = Total clearance in rat at 1 mg/kg,iv; type: ADME, organism-based; settings: in vivo
[18] = Unbound AUC in rat at 10 mg/kg,po; type: ADME, organism-based; settings: in vivo
[19] = Unbound clearance in rat at 1 mg/kg,iv; type: ADME, organism-based; settings: in vivo
[20] = AUC (0 to infinity) in rat at 10 mg/kg,po; type: ADME, organism-based; set-up: dose 10 mg/kg, route po; settings: in vivo
[21] = Cmax in rat at 5 mg/kg,po; type: ADME, organism-based; set-up: dose 5 mg/kg, route po; settings: in vivo
[22] = Tmax in rat at 5 mg/kg,po; type: ADME, organism-based; settings: in vivo
[23] = AUC (0 to infinity) in rat at 5 mg/kg,po; type: ADME, organism-based; set-up: dose 5 mg/kg, route po; settings: in vivo
[24] = Oral bioavailability in rat at 5 mg/kg; type: ADME, organism-based; settings: in vivo
[25] = Unbound AUC in rat at 5 mg/kg,po; type: ADME, organism-based; settings: in vivo
[26] = target: T1, Bromodomain-containing protein 4; test: Inhibition of BRD4 BD1 in human Raji cells assessed as reduction of MYC RNA expression after 4 hrs by PCR analysis; type: cell-based
[27] = target: T1, Bromodomain-containing protein 4; test: Displacement of biotinylated JQ1 from BRD4 BD1 (unknown origin) incubated for 20 mins by AlphaLISA assay
MV4-11 [28] = test: Antitumor activity against human MV4-11 cells xenografted in BALB/c mouse assessed as modest tumor growth inhibition at 2 mg/kg,iv BIW for 28 days; type: functional, organism-based; settings: time 28.0 day
MV4-11 [29] = test: Antitumor activity against human MV4-11 cells xenografted in BALB/c mouse assessed as complete tumor growth inhibition at 2 mg/kg,iv BIW in presence of at 10 mg/kg,sc BID for 28 days; type: functional, organism-based; settings: time 28.0 day
MV4-11 [30] = test: Antitumor activity against human MV4-11 cells xenografted in BALB/c mouse assessed as slower tumor regrowth after drug therapy removal at 2 mg/kg,iv BIW in presence of at 10 mg/kg,sc BID for 28 days and measured after 28 days; type: functional, organism-based; settings: time 28.0 day
[31] = Toxicity against BALB/c mouse plasma xenografted with human MV4-11 cells assessed as body weight loss at 2 mg/kg,iv BIW in presence of at 10 mg/kg,sc BID for 28 days; type: organism-based; settings: in vivo, 672 h, time 28 day
Summary of the method: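 MV-4-11 acute myeloid leukemia mouse xenograft; BET inhibitor given subcutaneously 10 mg/kg twice daily, doxorubicin 2 mg/kg IV twice weekly, alone or combined, for 28 days; body weight change (%) tracked over treatment against vehicle.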

SMILES | EC50 [1] [nM] | IC50 [2] [nM] | predicted hepatic clearance [3] [mL/min/kg] | predicted hepatic clearance [4] [mL/min/kg] | fraction unbound [5] | fraction unbound [6] | predicted hepatic clearance (CLH) [7] [mL/min/kg] | predicted hepatic clearance [8] [mL/min/kg] | fraction unbound [9] | fraction unbound [10] | other results
Cc1nsc2c1C(c1ccc(Cl)cc1)=NCc1onc(C)c1-2 | > 4000 | > 80000 |  |  |  |  |  |  |  |  | 
CNc1ccc2c(n1)C(c1ccc(Cl)cc1)=NCc1onc(C)c1-2 | 440 | 59 |  |  |  |  |  |  |  |  | 
COc1ccc(C2=N[C@@H](CC(N)=O)c3onc(C)c3-c3ccccc32)cc1 | 170 | 48 | 83 | 26 | 0.21 | 0.14 | 33 | 8 | 0.12 | 0.11 | 
CCNC(=O)C[C@@H]1N=C(c2ccc(Cl)cc2)c2ccccc2-c2c(C)noc21 | 210 | 52 | 61 | 29 | 0.04 | 0.02 | 42 | 18 | 0.02 | 0.01 | 
Cc1onc2c1-c1ccccc1C(c1ccc(Cl)cc1)=NC2 |  | 1300 |  |  |  |  |  |  |  |  | 
Cc1ccc(C2=N[C@@H](CC(N)=O)c3onc(C)c3-c3ccccc32)cc1 | 170 | 52 | 78 | 29 | 0.1 | 0.08 | 49 | 11 | 0.1 | 0.07 | 
COCCNC(=O)C[C@@H]1N=C(c2ccc(Cl)cc2)c2ccccc2-c2c(C)noc21 | 270 | 56 | 82 | 30 | 0.07 | 0.03 | 45 | 19 | < 0.01 | 0.01 | bioavailability [11]: 11%; Vd [12]: 1.8 L/kg; Tmax [13]: 40.2 min; half-life [14]: 72 min; QH [15]: 66%; Cmax [16]: 380 nM; clearance [17]: 36.7 mL/min/kg; fAUC [18]: 0.084 µM·h; CL free [19]: 517 mL/min/kg; AUC(0-inf) [20]: 1.2 µM·h
Cc1nnc2n1-c1ccccc1C(c1ccc(Cl)cc1)=NC2 |  | 1800 |  |  |  |  |  |  |  |  | 
Cc1noc2c1-c1ccccc1C(c1ccccc1)=N[C@H]2CC(N)=O | 250 | 110 | 10 | 17 | 0.2 | 0.12 | 28 | < 5 | 0.19 | 0.16 | 
Cc1cccc2c1C(c1ccc(Cl)cc1)=N[C@@H](CC(N)=O)c1onc(C)c1-2 | 140 | 13 | 47 | 24 | 0.04 | 0.02 | 37 | 11 | 0.02 | 0.02 | Cmax [21]: 1200 nM; Vd [12]: 2.5 L/kg; half-life [14]: 59.4 min; Tmax [22]: 120 min; QH [15]: 76%; AUC(0-inf) [23]: 4.9 µM·h; bioavailability [24]: 92%; clearance [17]: 41.7 mL/min/kg; fAUC [25]: 0.2 µM·h; CL free [19]: 1050 mL/min/kg
Cc1noc2c1-c1ccccc1C(c1ccc(Cl)cc1)=N[C@@H]2CC(=O)OC(C)(C)C |  | > 80000 |  |  |  |  |  |  |  |  | 
COc1nccc2c1C(c1ccc(Cl)cc1)=NCc1onc(C)c1-2 |  | 440 |  |  |  |  |  |  |  |  | 
COc1ccc2c(c1)C(c1ccc(Cl)cc1)=N[C@@H](CC(N)=O)c1onc(C)c1-2 | 64 | 17 | 26 | 21 | 0.06 | 0.03 | 35 | 9 | 0.05 | 0.03 | bioavailability [11]: 60%; Vd [12]: 1.7 L/kg; Tmax [13]: 49.8 min; half-life [14]: 38.4 min; QH [15]: 66%; Cmax [16]: 1600 nM; clearance [17]: 36.7 mL/min/kg; fAUC [18]: 0.51 µM·h; CL free [19]: 617 mL/min/kg; AUC(0-inf) [20]: 8.5 µM·h
Cc1noc(N)c1-c1ccccc1 |  | 20000 |  |  |  |  |  |  |  |  | 
Cc1noc2c1-c1cn(C)nc1C(c1ccc(Cl)cc1)=NC2 | 2600 | 590 |  |  |  |  |  |  |  |  | 
Cc1noc2c1-c1ccnc(N)c1C(c1ccc(Cl)cc1)=NC2 |  | 90 |  |  |  |  |  |  |  |  | EC50 [26]: 720 nM
Cc1noc2c1-c1ccccc1C(c1ccc(Cl)cc1)=N[C@H]2CC(=O)OC(C)(C)C |  |  |  |  |  |  |  |  |  |  | IC50 [27]: 580 nM
Cc1noc2c1-c1ccccc1C(c1ccc(Cl)cc1)=NN2 |  | 880 |  |  |  |  |  |  |  |  | 
Cc1noc2c1-c1ccccc1C(c1ccc(Cl)cc1)=N[C@H]2CC(N)C(F)(F)F (stereo not given in full) | > 4000 | 11000 | 41 | 27 | 0.01 | 0.01 | 38 | 13 | 0.01 | 0.01 | 
Cc1noc2c1-c1ccc(=O)n(C)c1C(c1ccc(Cl)cc1)=NC2 | 2900 | 750 |  |  |  |  |  |  |  |  | 
Cc1noc2c1-c1ccccc1C(c1ccc(Cl)cc1)=NC2 |  |  | 52 | 29 | 0.01 | < 0.01 | 40 | 15 | 0.01 | 0.01 | 
Cc1noc2c1-c1ccc(-c3cn(C)cn3)cc1C(c1ccc(Cl)cc1)=N[C@H]2CC(N)=O | 30 | 11 | 28 | 23 | 0.14 | 0.11 | < 10 | 11 | 0.14 | 0.11 | 
Cc1noc2c1-c1c[nH]c(=O)cc1C(c1ccc(Cl)cc1)=NC2 | 1100 | 530 |  |  |  |  |  |  |  |  | 
CCNC(=O)NC1N=C(c2ccc(Cl)cc2)c2ccccc2-c2c(C)noc21 (stereo not given) | 100 | 33 | 38 | 21 | 0.02 | 0.02 | 29 | 13 | 0.03 | 0.03 | 
Cc1noc2c1-c1ccc(-c3ccc(N)nc3)cc1C(c1ccc(Cl)cc1)=N[C@H]2CC(N)=O | 33 | 7 | 36 | 25 | 0.09 | 0.02 | 34 | 13 | 0.04 | 0.02 | Vd [12]: 5.4 L/kg; half-life [14]: 40.8 min; QH [15]: 230%; clearance [17]: 127 mL/min/kg; CL free [19]: 1400 mL/min/kg
Cc1noc2c1-c1ccccc1C(c1ccc(C#N)cc1)=N[C@H]2CC(N)=O | 220 | 94 | 29 | < 14 | 0.33 | 0.22 | 16 | 9 | 0.11 | 0.13 | Cmax [21]: 1800 nM; Vd [12]: 1.2 L/kg; half-life [14]: 39.6 min; Tmax [22]: 49.8 min; QH [15]: 39%; AUC(0-inf) [23]: 5.9 µM·h; bioavailability [24]: 56%; clearance [17]: 21.7 mL/min/kg; fAUC [25]: 2 µM·h; CL free [19]: 65 mL/min/kg
Cc1noc2c1-c1ccccc1C(c1ccc(Cl)cc1)=NC2C(N)=O (stereo not given) | 4000 | 15000 | 32 | 29 |  | 0.02 | 27 | 20 | 0.02 | 0.01 | 
COc1cccc2c1C(=O)c1c(O)c3c(c(O)c1C2=O)C[C@@](O)(C(=O)CO)C[C@@H]3O[C@H]1C[C@H](N)[C@H](O)[C@H](C)O1 [DOXORUBICIN] |  |  |  |  |  |  |  |  |  |  | Activity (MV4-11 [28]): Active; Activity (MV4-11 [29]): Active; Activity (MV4-11 [30]): Active; Activity [31]: Non-Toxic
